Assay [1] deals with B16-F10. The assay can be described thus: Cytotoxicity against mouse B16F10 cells at 100 uM after 24 hrs by MTT assay relative to control. It is filed as functional. An outline of the steps:
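Single-concentration screen in which B16-F10 cells (1 × 10⁵) were exposed to 100 µM compound for 24 h. Viability was read by MTT, with control optical density set as 100%. Three experiments in triplicate, mean ± S.E.M.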
In general terms: Formazan colour is commonly taken as a measure of viable cells.

For assay [2], the system named is B16-F10. The assay can be described thus: Cytotoxicity against mouse B16F10 cells after 72 hrs by MTT assay. The assay is classed as functional, cell-based. The following applies: B16-F10, 72 h. In short, it runs like this:
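MTT viability assay on B16-F10 cells seeded at 1 × 10⁴ cells/well. Compounds were dissolved in DMSO (0.1% final) and tested over 0–40 µM for 72 h at 37 °C in triplicate. MTT was added for 3 h and formazan dissolved in acidified isopropanol (HCl 0.04 M). Absorbance read at 540 nm. IC50 taken from concentration–response curves against untreated control.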

In assay [3] the test system is B16-F10. The assay can be described thus: Induction of apoptosis in mouse B16F10 cells assessed as DNA fragmentation at IC50 after 24 hrs by gel electrophoresis. It is filed as functional, cell-based. In short, it runs like this:
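DNA ladder assay: 5 × 10⁵ B16-F10 cells were treated for 24 h with each compound at its cell-viability IC50 (DMSO 0.1% final). DNA was ethanol-precipitated, RNase A-treated at 37 °C for 1 h, run on 1.5% agarose and stained with ethidium bromide.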

Assay [4] concerns B16-F10. The assay can be described thus: Induction of necrosis in mouse B16F10 cells assessed as alteration in ATP level up to 100 uM after 24 hrs by bioluminescent assay. The assay is classed as functional, cell-based. In short, it runs like this: (§1)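 Intracellular ATP was measured by luciferin–luciferase bioluminescence. About 3 × 10⁵ B16-F10 cells were exposed to 0–100 µM compound for 24 h, pelleted, and extracted with 1.25% trichloroacetic acid on ice for 30 min. Extracts were neutralized with Tris-acetate 1 M pH 7.5 and diluted 4-fold before reading. Three experiments in triplicate.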

The subject of assay [5] is B16-F10. In words: Induction of apoptosis in mouse B16F10 cells assessed as decrease in total glutathione level up to 100 uM after 24 hrs by glutathione reductase method. It is filed as functional, cell-based. In short, it runs like this: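 About 3 × 10⁵ B16-F10 cells were treated with 0–100 µM compound for 24 h. A mitochondria-enriched fraction was prepared by centrifugation after homogenization in Tris-sucrose buffer and sonication. Total glutathione (GSH + GSSG) was assayed by the glutathione reductase/DTNB/NADPH method in phosphate buffer 100 mM pH 7.4. Absorbance at 412 nm was read every minute for 5 min against a GSH standard curve.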

Assay [6] deals with B16-F10. In words: Induction of apoptosis in mouse B16F10 cells assessed as decrease in ATP level after 24 hrs by bioluminescent assay. The assay is classed as functional, cell-based. In short, it runs like this:
as §1

Structures are written as SMILES. Active and inactive are the calls of the source. The rule behind the calls is not given here.

One may read the IC50 as the concentration at which inhibition is half-maximal. Higher therefore signals weaker potency in that assay.

`COc1cc(OC)c(C(=O)/C=C/c2ccccc2Cl)c(O)c1Br`: the result with B16-F10 [1] was inactive.

For the compound `COc1ccc(/C=C/C(=O)c2c(OC)cc(OC)c(Br)c2O)cc1`, in the assay on B16-F10 [1], the outcome was inactive.

As for `COc1cc(O)c(C(=O)/C=C/c2cccc3ccccc23)c(OC)c1`, the result with B16-F10 [1] was inactive.

For the compound `COc1cc(OC)c(C(=O)/C=C/c2c(OC)cccc2OC)c(O)c1Br`, the result in the assay with B16-F10 [1] was inactive.

As to `COc1cc(O)c(C(=O)/C=C/c2cccc(Cl)c2)c(OC)c1`, the result with B16-F10 [1] was inactive.

Take `CCCCOc1ccc(/C=C/C(=O)c2c(OC)cc(OC)c(Br)c2O)cc1`: the outcome in the assay on B16-F10 [1] was inactive.

`COc1cc(OC)c(C(=O)/C=C/c2ccccc2C(=O)O)c(O)c1Br` had a 50% inhibitory concentration (IC50) in the assay with B16-F10 [2] of 30 µM. For the same compound, the Activity in the assay with B16-F10 [1] was determined as 50%. The outcome in the assay with B16-F10 [3] and in the assay on B16-F10 [4] was inactive.

For the compound `COc1cc(OC)c(C(=O)/C=C/c2ccc([N+](=O)[O-])cc2)c(O)c1Br`, the outcome in the assay on B16-F10 [1] was inactive.

Turning to `O=C(/C=C/c1cccc2ccccc12)c1ccccc1O`, the outcome in the assay on B16-F10 [5] and in the assay on B16-F10 [3] was Active. For the same compound, in the assay with B16-F10 [2], the IC50 was found to be 17 µM. The values for the Activity in the assay on B16-F10 [1] and in the assay with B16-F10 [6] were 75.2% and “Dose-dependent effect”, respectively.

For `O=C(/C=C/c1ccc2ccccc2c1)c1ccccc1O`, the outcome with B16-F10 [1] was inactive.

For the compound `COc1cc(C(=O)/C=C/c2ccc3ccccc3c2)ccc1O`, in the assay with B16-F10 [1], the outcome was inactive.

Consider `O=C(/C=C/c1cccc2ccccc12)c1cccc(O)c1`, for which the result in the assay on B16-F10 [5] and in the assay on B16-F10 [3] was Active. Also, in the assay on B16-F10 [2], the IC50 worked out at 12 µM. The Activity in the assay with B16-F10 [1] was 97.7%; in the assay on B16-F10 [6] it was “Dose-dependent effect”.

In the case of `COc1cc(O)c(C(=O)/C=C/c2cccc([N+](=O)[O-])c2)c(OC)c1`, the outcome in the assay with B16-F10 [1] was inactive.

These data come from ChEMBL document CHEMBL1137752, “Hydroxychalcones induce apoptosis in B16-F10 melanoma cells via GSH and ATP depletion” (Eur J Med Chem, 2009).
